Results taken from ChEMBL document CHEMBL3785031, “Discovery of small-molecule nonpeptide antagonists of nociceptin/orphanin FQ receptor: The studies of design, synthesis, and structure-activity relationships for (4-arylpiperidine substituted-methyl)-[bicyclic (hetero)cycloalkanobenzene] derivatives” (Eur J Med Chem, 2016).

Experiments:
[1] = biological target: T1, Nociceptin receptor (Homo sapiens, UniProt P41146); test: Displacement of [3H]N/OFQ from human NOP receptor expressed in HEK293 cells after 45 mins by scintillation proximity assay; format: cell-based
T1 sequence (P41146 whole entry): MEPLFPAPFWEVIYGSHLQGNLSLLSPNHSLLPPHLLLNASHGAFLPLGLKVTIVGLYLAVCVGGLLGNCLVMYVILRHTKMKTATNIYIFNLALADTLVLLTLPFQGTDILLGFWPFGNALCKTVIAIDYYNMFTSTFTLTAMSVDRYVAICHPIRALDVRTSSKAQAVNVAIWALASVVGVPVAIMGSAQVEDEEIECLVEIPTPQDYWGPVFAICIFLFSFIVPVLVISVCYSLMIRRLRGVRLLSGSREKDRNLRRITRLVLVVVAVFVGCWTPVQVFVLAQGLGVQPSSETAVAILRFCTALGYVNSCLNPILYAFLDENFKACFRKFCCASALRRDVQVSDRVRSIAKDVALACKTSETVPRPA
In short: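 HEK-293 membranes bearing recombinant hNOP receptor (8.3 μg) were incubated at 25 °C for 45 min with 0.4 nM [3H]N/OFQ and WGA-SPA beads. Buffer was 50 mM HEPES, pH 7.4, with 10 mM MgCl2 and 1 mM EDTA. Six concentrations, 10⁻¹¹–10⁻⁵ M, were run in duplicate; NSB with 1 μM N/OFQ. IC50 by nonlinear regression; Ki = IC50/(1+[L]/KD), KD 0.135 nM.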

[2] = biological target: Mu-type opioid receptor (Homo sapiens, UniProt P35372); test: Displacement of [3H]DAMGO from human mu opioid receptor expressed in CHOK1 cells after 45 mins by scintillation proximity assay; format: cell-based, CHO-K1
Chain of Mu-type opioid receptor (P35372 whole entry): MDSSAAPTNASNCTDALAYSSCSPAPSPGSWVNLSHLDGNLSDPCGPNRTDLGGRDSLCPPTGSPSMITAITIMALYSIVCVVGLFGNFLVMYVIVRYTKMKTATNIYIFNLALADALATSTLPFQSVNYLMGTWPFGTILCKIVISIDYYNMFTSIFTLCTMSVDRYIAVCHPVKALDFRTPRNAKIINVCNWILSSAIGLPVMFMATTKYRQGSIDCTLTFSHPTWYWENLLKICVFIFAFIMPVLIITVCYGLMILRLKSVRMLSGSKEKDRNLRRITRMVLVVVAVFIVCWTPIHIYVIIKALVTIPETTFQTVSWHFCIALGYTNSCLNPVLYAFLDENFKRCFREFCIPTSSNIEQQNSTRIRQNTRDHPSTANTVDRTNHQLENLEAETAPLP

[3] = biological target: T1, Nociceptin receptor; test: Antagonist activity at human NOP receptor expressed in HEK293 cells assessed as inhibition of N/OFQ-induced [35S]GTPgammaS binding after 1.5 hrs by scintillation proximity assay; format: functional, cell-based
In short: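 Membranes from HEK-293 cells expressing hNOP receptor were incubated 1.5 h at 25 °C with 10 nM N/OFQ, 400 pM [35S]GTPγS, 5 μM GDP and WGA-SPA beads. Buffer was 20 mM HEPES, 100 mM NaCl, 5 mM MgCl2 and 1 mM EDTA, pH 7.4. Six compound concentrations from 0.1 nM to 10 μM were run in duplicate. Basal binding was measured without ligands; NSB with 10 μM unlabeled GTPγS. Read by scintillation counting; IC50 derived.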

[4] = Half life in human liver microsomes at 1 uM by HPLC-MS/MS analysis; format: ADME
In short: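 Substrate at 1.0 μM was incubated at 37 °C in pooled human liver microsomes (1.0 mg/mL protein) with 3.3 mM MgCl2, 0.1 M NaKHPO4 (pH 7.4) and an NADPH-regenerating system.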

[5] = tested on: HEK293; test: Selectivity ratio of Ki for human mu opioid receptor expressed in CHOK1 cells to Ki for human NOP receptor expressed in HEK293 cells; format: cell-based
[6] = biological target: Voltage-gated inwardly rectifying potassium channel KCNH2 (Homo sapiens, UniProt Q12809); test: Displacement of [3H]dofetilide from human ERG channel expressed in HEK293 cells after 60 mins by liquid scintillation counting method; format: cell-based
Chain of Voltage-gated inwardly rectifying potassium channel KCNH2 (Q12809 whole entry): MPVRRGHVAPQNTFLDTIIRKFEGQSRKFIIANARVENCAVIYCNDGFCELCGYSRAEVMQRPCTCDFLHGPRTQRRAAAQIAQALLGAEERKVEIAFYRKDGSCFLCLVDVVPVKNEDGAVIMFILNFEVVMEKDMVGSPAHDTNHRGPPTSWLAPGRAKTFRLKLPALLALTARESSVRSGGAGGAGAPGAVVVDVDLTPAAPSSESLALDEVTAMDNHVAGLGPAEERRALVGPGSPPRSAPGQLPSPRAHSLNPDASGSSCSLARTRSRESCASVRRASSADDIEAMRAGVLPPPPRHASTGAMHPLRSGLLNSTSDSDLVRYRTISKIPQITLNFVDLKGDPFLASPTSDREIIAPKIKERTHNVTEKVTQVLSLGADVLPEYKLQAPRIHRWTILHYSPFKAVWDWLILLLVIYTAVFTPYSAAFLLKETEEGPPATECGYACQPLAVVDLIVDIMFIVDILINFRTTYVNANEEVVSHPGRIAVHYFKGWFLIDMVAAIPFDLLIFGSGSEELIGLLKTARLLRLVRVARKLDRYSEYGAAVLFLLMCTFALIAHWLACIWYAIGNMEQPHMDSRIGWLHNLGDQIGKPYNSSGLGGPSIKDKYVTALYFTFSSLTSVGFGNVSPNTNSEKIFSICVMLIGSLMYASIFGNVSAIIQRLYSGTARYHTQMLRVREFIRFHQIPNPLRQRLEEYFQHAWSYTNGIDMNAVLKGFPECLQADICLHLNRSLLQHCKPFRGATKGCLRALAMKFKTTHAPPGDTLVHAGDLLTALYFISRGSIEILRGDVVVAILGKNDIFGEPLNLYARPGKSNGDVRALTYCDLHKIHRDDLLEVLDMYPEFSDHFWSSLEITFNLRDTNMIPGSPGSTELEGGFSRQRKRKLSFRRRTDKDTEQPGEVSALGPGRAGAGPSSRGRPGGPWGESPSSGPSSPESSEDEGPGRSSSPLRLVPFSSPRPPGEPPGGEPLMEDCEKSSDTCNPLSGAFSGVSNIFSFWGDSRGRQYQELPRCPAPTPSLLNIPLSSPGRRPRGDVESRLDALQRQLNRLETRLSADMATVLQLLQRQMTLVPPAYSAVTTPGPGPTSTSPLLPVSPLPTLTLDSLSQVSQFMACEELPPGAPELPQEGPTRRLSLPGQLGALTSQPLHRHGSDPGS

[7] = biological target: hERG (KCNH2) (Homo sapiens, UniProt Q12809); test: Displacement of [3H]dofetilide from human ERG channel expressed in HEK293 cells at 1 uM after 60 mins by liquid scintillation counting method; format: cell-based; settings: HEK293 cells that express hERG, probe [3H]dofetilide
Chain of hERG (KCNH2) (Q12809 whole entry): as above

SMILES | Ki [1] | Ki [2] | IC50 [3] | half-life at 1 µM [4] | Ratio Ki [5] | IC50 [6] | inhibition at 1 h, 1 µM [7]
Oc1ccc(Cl)c2c1CNC(CN1CCC3(CCc4ccccc43)CC1)C2 (stereo not drawn) | 2.2 nM | 68.8 nM | 21.3 nM | 15.3 min | – | – | –
Cc1cc(F)ccc1C1CCN(CC2Cc3ccccc3CN2)CC1 (stereo not drawn) | 3.56 nM | 342 nM | 58.8 nM | 6.9 min | 96.1 | 200 nM | –
Cc1cc(F)ccc1C1CCN(CC2Cc3c(Cl)ccc(O)c3CN2)CC1 (stereo not drawn) | 3.03 nM | > 450 nM | 28.7 nM | 21.6 min | > 143 | 970 nM | –
Oc1ccc(Br)c2c1CNC(CN1CCC3(CCc4ccccc43)CC1)C2 (stereo not drawn) | 1.74 nM | 139 nM | 35.1 nM | 9.6 min | – | – | –
CN1Cc2ccccc2CC1CN1CCC2(CCc3ccccc32)CC1 (stereo not drawn) | 18.9 nM | 58.2 nM | – | – | 3.08 | – | –
CN1C(=O)c2ccccc2CC1CN1CCC2(CCc3ccccc32)CC1 (stereo not drawn) | > 250 nM | 231 nM | – | – | < 0.924 | 6960 nM | –
c1ccc2c(c1)CCC(CN1CCC3(CCc4ccccc43)CC1)C2 (stereo not drawn) | 5.55 nM | 289 nM | 683 nM | – | 52.1 | – | 71%
Oc1ccc2c(c1)CC(CN1CCC3(CCc4ccccc43)CC1)NC2 (stereo not drawn) | 10.2 nM | 392 nM | 227 nM | 18 min | – | – | –
c1ccc2c(c1)CC(CN1CCC3(CCc4ccccc43)CC1)CO2 (stereo not drawn) | 5.65 nM | 49.1 nM | 122 nM | 3.1 min | 8.69 | 1500 nM | –
O=C(C1Cc2ccccc2CN1)N1CCC2(CCc3ccccc32)CC1 (stereo not drawn) | > 250 nM | > 450 nM | – | – | – | – | –
c1ccc2c(c1)CNC(CN1CCC3(CCc4ccccc43)CC1)C2 (stereo not drawn) | 8.5 nM | 225 nM | 248 nM | 6.6 min | 26.5 | > 1500 nM | –
Oc1cccc2c1CNC(CN1CCC3(CCc4ccccc43)CC1)C2 (stereo not drawn) | 2.4 nM | 288 nM | 53.9 nM | 12.2 min | 120 | 940 nM | –
CC(=O)N1Cc2ccccc2CC1CN1CCC2(CCc3ccccc32)CC1 (stereo not drawn) | 29.8 nM | 74.4 nM | – | – | 2.5 | 500 nM | –
NC(=O)N1Cc2ccccc2CC1CN1CCC2(CCc3ccccc32)CC1 (stereo not drawn) | 18.1 nM | 108 nM | – | – | 5.97 | – | –
